Reference: ChEMBL document CHEMBL1125154, “An approach to trapping gamma-glutamyl radical intermediates proposed for vitamin K dependent carboxylase: alpha,beta-methyleneglutamic acid” (1990)
Each block holds one compound with its values, some of them ahead of it.

What was measured:
Rattus norvegicus [1] = species: Rattus norvegicus; assay: Epoxide formation after incubation at 17 degree Celsius for 60 min (compounds tested the ratio of 5 mM 19 and 0.5 mM 20); assay type: functional
Procedure, shortened: (§1)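 Microsomes came from vitamin K deficient rats dosed with 1 mg phylloquinone (ic) 15 min before killing. Incubation ran at 17 °C for 60 min, with the analogue at 5 mM and/or the Glu-site substrate at 0.5 mM. To extract, 0.5 mL of mix was quenched with 2 volumes of 3:2 2-propanol–hexane, vortexed, held 15 min at 4 °C, and centrifuged. The hexane layer was dried under N₂ and epoxide reported as nmol. Values are mean ± SD of four values.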

Rattus norvegicus [2] = species: Rattus norvegicus; assay: Epoxide formation was determined at a concentration 0.5 mM of compound along with 5 mM of 1-tert-Butoxycarbonylamino-2-carboxymethyl-cyclopropanecarboxylic acid benzyl ester; assay type: functional; procedure, shortened: as §1
[3] = target: T1, Vitamin K-dependent gamma-carboxylase (Rattus norvegicus) (UniProt O88496); assay: Inhibition of Vitamin K-dependent gamma-carboxylase was determined at a concentration of 1 mM, incubations were at 17 degree Centigrade for 30 minutes
T1 sequence (whole entry): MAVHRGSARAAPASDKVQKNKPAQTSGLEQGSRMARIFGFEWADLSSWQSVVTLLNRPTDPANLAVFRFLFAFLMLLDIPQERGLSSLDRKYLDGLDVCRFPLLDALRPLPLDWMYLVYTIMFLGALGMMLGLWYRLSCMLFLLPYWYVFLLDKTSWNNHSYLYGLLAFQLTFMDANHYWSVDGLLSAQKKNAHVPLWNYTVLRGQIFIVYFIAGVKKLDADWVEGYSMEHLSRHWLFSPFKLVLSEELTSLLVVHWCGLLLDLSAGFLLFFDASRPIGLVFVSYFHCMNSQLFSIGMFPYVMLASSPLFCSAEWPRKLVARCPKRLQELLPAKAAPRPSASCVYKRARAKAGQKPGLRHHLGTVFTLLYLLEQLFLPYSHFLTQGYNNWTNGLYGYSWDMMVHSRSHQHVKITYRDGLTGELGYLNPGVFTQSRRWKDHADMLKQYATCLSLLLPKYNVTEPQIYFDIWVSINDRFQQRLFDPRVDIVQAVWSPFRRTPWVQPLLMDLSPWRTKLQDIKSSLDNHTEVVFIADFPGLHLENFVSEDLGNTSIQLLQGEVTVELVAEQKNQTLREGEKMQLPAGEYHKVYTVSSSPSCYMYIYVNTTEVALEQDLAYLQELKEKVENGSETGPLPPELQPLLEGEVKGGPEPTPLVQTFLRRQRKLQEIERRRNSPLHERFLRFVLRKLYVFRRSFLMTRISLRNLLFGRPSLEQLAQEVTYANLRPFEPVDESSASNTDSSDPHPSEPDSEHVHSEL
Procedure, shortened: (§2)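 Rat liver microsomes from vitamin K deficient animals were used, following the Wood and Suttie method. Carboxylation was read as ¹⁴CO₂ incorporation into the Glu-site substrate, in dpm. The cyclopropyl analogue was tested at 2 mM, the Glu-site substrate at 1 mM, each alone or combined. Incubation ran at 17 °C for 30 min. Values are mean ± SD of four values.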

Rattus norvegicus [4] = species: Rattus norvegicus; assay: Epoxide formation was determined at a concentration of 0.5 mM incubation at 17 degree Celsius for 60 minutes; assay type: functional; procedure, shortened: as §1
[5] = target: T1, Vitamin K-dependent gamma-carboxylase (Rattus norvegicus); assay: Inhibition of Vitamin K-dependent gamma-carboxylase was determined at a concentration of 0.5 mM, incubations were at 17 degree Celsius for 60 minutes
[6] = target: T1, Vitamin K-dependent gamma-carboxylase (Rattus norvegicus); assay: Inhibition of vitamin K dependent carboxylase was determined at a concentration of 1 mM of compound along with 2 mM of 1-tert-Butoxycarbonylamino-2-carboxymethyl-cyclopropanecarboxylic acid benzyl ester; procedure, shortened: as §2
[7] = target: T1, Vitamin K-dependent gamma-carboxylase (Rattus norvegicus); assay: Inhibition of vitamin K dependent carboxylase was determined at a concentration of 0.5 mM of compound along with 5 mM of 1-tert-Butoxycarbonylamino-2-carboxymethyl-cyclopropanecarboxylic acid benzyl ester
Procedure, shortened: (§3)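 Liver microsomal carboxylase came from vitamin K deficient rats. Activity was taken as ¹⁴CO₂ incorporation into the Glu-site substrate, in dpm. The analogue was present at 5 mM and/or the Glu-site substrate at 0.5 mM. Incubation ran at 17 °C for 60 min. Values are mean ± SD of four values.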

[8] = target: T1, Vitamin K-dependent gamma-carboxylase (Rattus norvegicus); assay: Inhibition of Vitamin K-dependent gamma-carboxylase was determined at a concentration of 5 mM, incubations were at 17 degree Centigrade for 60 minutes
[9] = target: T1, Vitamin K-dependent gamma-carboxylase (Rattus norvegicus); assay: Inhibition of Vitamin K-dependent gamma-carboxylase was determined at a concentration of 2 mM, incubations were at 17 degree Celsius for 30 minutes; procedure, shortened: as §2
[10] = target: T1, Vitamin K-dependent gamma-carboxylase (Rattus norvegicus); assay: Vitamin K-dependent gamma-carboxylase activity was assayed in liver microsomes prepared from vitamin K deficient rats incubated at 17 degree Celsius for 60 min (compounds tested the ratio of 5 mM 19 and 0.5 mM 20); details: Microsome; procedure, shortened: as §3
[11] = target: T1, Vitamin K-dependent gamma-carboxylase (Rattus norvegicus); assay: Vitamin K-dependent gamma-carboxylase activity was assayed in liver microsomes prepared from vitamin K deficient rats incubated at 17 degree Celsius for 30 min (compounds tested the ratio of 2 mM 19 and 1 mM 20); details: Microsome; procedure, shortened: as §2
Rattus norvegicus [12] = species: Rattus norvegicus; assay: Compound was evaluated for the epoxide formation at 5 mM incubations were at 17 degree Celsius for 60 minutes; assay type: functional; procedure, shortened: as §1
[13] = target: T1, Vitamin K-dependent gamma-carboxylase (Rattus norvegicus); assay: Vitamin K-dependent gamma-carboxylase activity was assayed in liver microsomes prepared from vitamin K deficient rats incubated at 17 degree Celsius for 30 min; details: Microsome; procedure, shortened: as §2
[14] = target: T1, Vitamin K-dependent gamma-carboxylase (Rattus norvegicus); assay: Vitamin K-dependent gamma-carboxylase activity was assayed in liver microsomes prepared from vitamin K deficient rats incubated at 17 degree Celsius for 60 min; details: Microsome; procedure, shortened: as §3
Rattus norvegicus [15] = species: Rattus norvegicus; assay: Epoxide formation after incubation at 17 degree Centigrade for 60 min; assay type: functional; procedure, shortened: as §1

SMILES: CC(C)(C)OC(=O)NC(CCC(=O)O)C(=O)OCc1ccccc1.CC(C)(C)OC(=O)NC1(C(=O)OCc2ccccc2)CC1CC(=O)O (stereo not given) [listing 1 of 2 here]
Epoxide formation (Rattus norvegicus [1]): 6.7 nmol

SMILES: CC(C)(C)OC(=O)NC1(C(=O)OCc2ccccc2)CC1CC(=O)O (stereo not given) [listing 1 of 2 here]
Carboxylase activity [8]: 690 dpm
Carboxylase activity [9]: 300 dpm

SMILES: CC(C)(C)OC(=O)NC1(C(=O)OCc2ccccc2)CC1CC(=O)O (stereo not given) [listing 2 of 2 here]
Epoxide formation (Rattus norvegicus [12]): 5.1 nmol

SMILES: CC(C)(C)OC(=O)NC(CCC(=O)O)C(=O)OCc1ccccc1 (stereo not given)
Carboxylase activity [13]: 5800 dpm
Carboxylase activity [14]: 12600 dpm
Epoxide formation (Rattus norvegicus [15]): 7.1 nmol

Second part, led by results:

Carboxylase activity [3]: 5800 dpm
Carboxylase activity [5]: 12600 dpm
SMILES: CC(C)(C)OC(=O)N[C@H](CCC(=O)O)C(=O)OCc1ccccc1
Epoxide formation (Rattus norvegicus [2]): 6.7 nmol
Epoxide formation (Rattus norvegicus [4]): 7.1 nmol
Carboxylase activity [6]: 5770 dpm
Carboxylase activity [7]: 12200 dpm

Carboxylase activity [10]: 12200 dpm
Carboxylase activity [11]: 5770 dpm
SMILES: CC(C)(C)OC(=O)NC(CCC(=O)O)C(=O)OCc1ccccc1.CC(C)(C)OC(=O)NC1(C(=O)OCc2ccccc2)CC1CC(=O)O (stereo not given) [listing 2 of 2 here]
